This passage reports inhibition zone (IZ) and CFU results from ChEMBL document CHEMBL1145465, “PhoU is a persistence switch involved in persister formation and tolerance to multiple antibiotics and stresses in Escherichia coli” (2007).

The structures appear in SMILES notation.

Assay type in all cases: functional
Assay [1] has as its system Escherichia coli. Kind of assay: Antibacterial activity against Escherichia coli K12 mutant JHU313 at 6 ug/ml after 48 hrs by disc diffusion method. The method in brief:
(§1)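 Kirby-Bauer disc assay: log-phase LB culture was spread on LB agar for confluent growth. 7-mm nitrocellulose discs were soaked in antibiotic at the listed concentration and placed on the agar. After 48 h at 37°C, the diameter of the inhibition zone was measured in mm.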

In assay [2] the test system is Escherichia coli. Kind of assay: Antibacterial activity against Escherichia coli K12 containing deletion deltaphoU mutant assessed as cell count in log phase at 100 ug/ml after 5 hrs. In a few lines:
(§2)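 Wild-type W3110-derived deletion mutants were made by the Datsenko–Wanner method. Log-phase or stationary-phase cultures were exposed to ampicillin 100 μg/ml in MOPS minimal medium at pH 5.0, at 37°C without shaking. Aliquots were taken at set times, washed in saline and plated on LB for viable CFU/ml.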

Assay [3] deals with Escherichia coli. Kind of assay: Antibacterial activity against Escherichia coli K12 containing deletion deltaphoU mutant assessed as cell count in stationary phase at 100 ug/ml after 5 hrs. The method in brief:
as §2

Assay [4] concerns Escherichia coli. Nature of the assay: Antibacterial activity against Escherichia coli K12 PhoU wild type W3110 assessed as cell count in stationary phase at 100 ug/ml after 1 day. The method in brief: (§3)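 Log-phase or stationary-phase cultures exposed to ampicillin 100 μg/ml in MOPS minimal medium (pH 5.0) at 37°C without shaking, for 5 h up to 10 days. Aliquots were taken at each time point, washed in saline and plated on LB plates for viable CFU/ml.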

Assay [5] deals with Escherichia coli. Nature of the assay: Antibacterial activity against Escherichia coli K12 PhoU wild type W3110 assessed as cell count in stationary phase at 100 ug/ml after 3 days. In a few lines: (§4)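 Log-phase or stationary-phase cultures were exposed to ampicillin (100 μg/ml) or norfloxacin (3 μg/ml) in MOPS minimal medium, pH 5.0, at 37°C without shaking, for 5 h to 10 days. Aliquots were saline-washed and plated on LB for CFU/ml.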

The subject of assay [6] is Escherichia coli. Kind of assay: Antibacterial activity against Escherichia coli K12 PhoU wild type W3110 assessed as cell count in log phase at 100 ug/ml after 5 days. The method in brief: as §3
Assay [7] concerns Escherichia coli. Kind of assay: Antibacterial activity against Escherichia coli K12 containing deletion deltaphoR mutant assessed as cell count in stationary phase at 100 ug/ml after 24 hrs. In a few lines:
as §2

Assay [8] concerns Escherichia coli. Nature of the assay: Antibacterial activity against Escherichia coli K12 containing deletion deltahipA mutant assessed as cell count in log phase at 100 ug/ml after 24 hrs. In a few lines:
(§5)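 Deletion mutants were made by the Datsenko–Wanner method. Log-phase or stationary-phase cultures were exposed to ampicillin at 100 μg/ml. CFU/ml was determined at the start and after 5, 24 and 72 h of exposure.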

The subject of assay [9] is Escherichia coli. Kind of assay: Antibacterial activity against Escherichia coli K12 PhoU wild type W3110 at 25 ug/ml after 48 hrs by disc diffusion method. In a few lines: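 Kirby-Bauer disc assay. Log-phase LB broth culture (10⁸ bacteria) was spread on LB agar for confluent growth. 7 mm nitrocellulose discs soaked in antibiotic solution at the listed concentration were placed on the agar. Inhibition zone diameter (mm) was measured after 48 h at 37°C.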
A general note: In agar diffusion tests the substance spreads into inoculated agar from a disc or well.

Assay [10] relates to Escherichia coli. Kind of assay: Antibacterial activity against Escherichia coli K12 PhoU wild type W3110 assessed as cell count at 100 ug/ml.
The test system of assay [11] is Escherichia coli. Nature of the assay: Antibacterial activity against Escherichia coli K12 PhoU wild type W3110 assessed as cell count in log phase at 100 ug/ml after 1 week. The method in brief:
as §3

The subject of assay [12] is Escherichia coli. Kind of assay: Antibacterial activity against Escherichia coli K12 PhoU wild type W3110 assessed as cell count in stationary phase at 100 ug/ml after 1 week. The method in brief: as §3
In assay [13] the test system is Escherichia coli. Kind of assay: Antibacterial activity against Escherichia coli K12 containing deletion deltaphoBR mutant assessed as cell count in stationary phase at 100 ug/ml after 5 hrs. The method in brief:
as §5

The test system of assay [14] is Escherichia coli. Kind of assay: Antibacterial activity against Escherichia coli K12 containing deletion deltahipA mutant assessed as cell count in log phase at 100 ug/ml after 5 hrs. The method in brief:
as §5

Assay [15] has as its system Escherichia coli. Kind of assay: Antibacterial activity against Escherichia coli K12 containing deletion deltaphoB mutant assessed as cell count in log phase at 100 ug/ml after 24 hrs. The method in brief: as §5
The subject of assay [16] is Escherichia coli. Kind of assay: Antibacterial activity against Escherichia coli K12 PhoU wild type W3110 assessed as cell count in stationary phase at 3 ug/ml after 1 day. In a few lines: as §4
Assay [17] has as its system Escherichia coli. Kind of assay: Antibacterial activity against Escherichia coli K12 containing PhoU mutant assessed as cell count in stationary phase at 3 ug/ml after 1 day. The method in brief: as §4
Assay [18] deals with Escherichia coli. Nature of the assay: Antibacterial activity against Escherichia coli K12 PhoU wild type W3110 assessed as cell count in log phase at 3 ug/ml after 3 days. In a few lines:
as §4

In assay [19] the test system is Escherichia coli. Kind of assay: Antibacterial activity against Escherichia coli K12 PhoU wild type W3110 assessed as cell count in stationary phase at 3 ug/ml after 3 days. The method in brief:
as §4

The test system of assay [20] is Escherichia coli. Kind of assay: Antibacterial activity against Escherichia coli K12 containing PhoU mutant assessed as cell count in log phase at 3 ug/ml after 3 days. The method in brief: as §4
Assay [21] concerns Escherichia coli. Kind of assay: Antibacterial activity against Escherichia coli K12 PhoU wild type W3110 assessed as cell count in log phase at 3 ug/ml after 5 days. The method in brief: as §4
Assay [22] has as its system Escherichia coli. Kind of assay: Antibacterial activity against Escherichia coli K12 PhoU wild type W3110 assessed as cell count in stationary phase at 3 ug/ml after 1 week. The method in brief: as §4
Assay [23] has as its system Escherichia coli. Nature of the assay: Antibacterial activity against Escherichia coli K12 containing PhoU mutant assessed as cell count in log phase at 3 ug/ml after 1 week. In a few lines:
as §4

Assay [24] concerns Escherichia coli. Nature of the assay: Antibacterial activity against Escherichia coli K12 containing PhoU mutant assessed as cell count in stationary phase at 3 ug/ml after 1 week. The method in brief:
as §4

The test system of assay [25] is Escherichia coli. Kind of assay: Antibacterial activity against Escherichia coli K12 PhoU wild type W3110 at 0.5 ug/ml after 48 hrs by disc diffusion method. The method in brief:
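Kirby-Bauer disc assay. Log-phase LB culture (10⁸ bacteria) was spread for confluent growth on LB agar. 7 mm nitrocellulose discs soaked in antibiotic at the listed concentrations were laid on the agar. Inhibition zone diameter (mm) was measured after 48 h at 37°C.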

Assay [26] concerns Escherichia coli. Nature of the assay: Antibacterial activity against Escherichia coli K12 mutant JHU313 containing plasmid vector at 0.5 ug/ml after 48 hrs by disc diffusion method. In a few lines:
as §1

Assay [27] relates to Escherichia coli. Kind of assay: Antibacterial activity against Escherichia coli K12 mutant JHU313 at 0.1 ug/ml after 48 hrs by disc diffusion method. In a few lines:
as §1

Assay [28] relates to Escherichia coli. Nature of the assay: Antibacterial activity against Escherichia coli K12 mutant JHU313 containing plasmid PhoU at 0.1 ug/ml after 48 hrs by disc diffusion method. The method in brief:
as §1

The subject of assay [29] is Escherichia coli. Kind of assay: Antibacterial activity against Escherichia coli K12 containing PhoU mutant assessed as cell count in log phase at 3 ug/ml after 5 hrs. The method in brief: as §4
The subject of assay [30] is Escherichia coli. Nature of the assay: Antibacterial activity against Escherichia coli K12 PhoU wild type W3110 assessed as cell count in log phase at 3 ug/ml after 1 day. In a few lines:
as §4

The test system of assay [31] is Escherichia coli. Nature of the assay: Antibacterial activity against Escherichia coli K12 containing deletion deltaphoU mutant assessed as cell count in log phase at 3 ug/ml after 10 days. The method in brief:
(§6)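 Log-phase or stationary-phase cultures of the ΔphoU deletion mutant (Datsenko–Wanner construction) were exposed to norfloxacin 3 μg/ml in MOPS minimal medium, pH 5.0, at 37°C without shaking, for up to 10 days. Sampled aliquots were washed in saline and plated on LB agar for CFU/ml.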

The test system of assay [32] is Escherichia coli. Kind of assay: Antibacterial activity against Escherichia coli K12 containing deletion deltaphoU mutant assessed as cell count in stationary phase at 3 ug/ml after 10 days. The method in brief:
as §6

Turning to `CC1(C)S[C@@H]2[C@H](NC(=O)[C@H](N)c3ccccc3)C(=O)N2[C@H]1C(=O)O` [AMPICILLIN], the inhibition zone (IZ) amounted to 30 mm with Escherichia coli [1] and 28 mm in the assay on Escherichia coli [9]. Further, the CFU was 1 10^2/ml in the assay with Escherichia coli [2]; 2 10^8/ml in the assay on Escherichia coli [3]; 2 10^9/ml in the assay with Escherichia coli [4]; 1 10^8/ml in the assay with Escherichia coli [5]; 0 mL⁻¹ in the assay with Escherichia coli [6]; 1.5 10^9/ml in the assay on Escherichia coli [7]. The CFU is 1 10^3/ml in the assay with Escherichia coli [8]; 5 10^7/ml in the assay on Escherichia coli [10]; 0 mL⁻¹ in the assay with Escherichia coli [11]; 5 10^6/ml in the assay with Escherichia coli [12]; 3 10^9/ml in the assay with Escherichia coli [13]; 1 10^4/ml with Escherichia coli [14]. The CFU in the assay with Escherichia coli [15] is given as 1 10^2/ml.
Consider `CCn1cc(C(=O)O)c(=O)c2cc(F)c(N3CCNCC3)cc21` [NORFLOXACIN], for which the CFU in the assay on Escherichia coli [16] is 4 10^9/ml; in the assay with Escherichia coli [17], 4.5 10^7/ml; in the assay with Escherichia coli [18], 5 10^4/ml; with Escherichia coli [19], 1 10^8/ml; in the assay on Escherichia coli [20], 0 mL⁻¹; in the assay with Escherichia coli [21], 7 10^2/ml. Also, the CFU is 1.5 10^4/ml in the assay on Escherichia coli [22]; 0 mL⁻¹ with Escherichia coli [23]; 0 mL⁻¹ with Escherichia coli [24]; 2 10^7/ml with Escherichia coli [29]; 4 10^6/ml in the assay with Escherichia coli [30]; 0 mL⁻¹ in the assay on Escherichia coli [31]. In the assay on Escherichia coli [32], the CFU was 0 mL⁻¹. Besides, the inhibition zone (IZ) in the assay with Escherichia coli [25] was determined as 27 mm; in the assay on Escherichia coli [26] it was 35 mm; in the assay with Escherichia coli [27], 28 mm; in the assay with Escherichia coli [28], 27 mm.
